From ChEMBL document CHEMBL1123648, “Synthesis, chemical reactivity, and antileukemic activity of 5-substituted 6,7-bis(hydroxymethyl)pyrrolo[1,2-c]thiazole biscarbamates and the corresponding sulfoxides and sulfones” (1987)

Assays:
[1] = Antileukemic activity against Murine P388 lymphocytic leukemia, body weight difference of the test animals compared to control group B animals at a dose of 100 mg/kg; format: functional, Mus musculus; design: unit not given here
Summary of the method: (§1)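 CD2F1 mice implanted intraperitoneally with ascitic fluid carrying ca. 1×10^6 P388 cells, under the NCI protocol. Dosing was intraperitoneal, starting 24 h after inoculation, then every 24 h for five doses in total. The body weight difference of treated mice is taken against untreated controls. Toxicity day survivors are the mice alive at day five out of those tested.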

[2] = Antileukemic activity against Murine P388 lymphocytic leukemia, body weight difference of the test animals compared to control group B animals at a dose of 12.5 mg/kg; format: functional, Mus musculus; design: unit not given here; summary of the method: as §1
[3] = Antileukemic activity against Murine P388 lymphocytic leukemia, body weight difference of the test animals compared to control group C animals at a dose of 100 mg/kg; format: functional, Mus musculus; design: unit not given here; summary of the method: as §1
[4] = Antileukemic activity against Murine P388 lymphocytic leukemia, body weight difference of the test animals compared to control group C animals at a dose of 6.25 mg/kg; format: functional, Mus musculus; summary of the method: as §1
[5] = Antileukemic activity against Murine P388 lymphocytic leukemia, body weight difference of the test animals compared to control group A animals at a dose of 12.5 mg/kg; format: functional, Mus musculus; summary of the method: as §1
[6] = Toxicity day survivors expressed as number of animals that survived to day five/ number of test animals under control group A at a dose of 50 mg/kg; 6 survived out of 6; format: functional, Mus musculus
[7] = Antileukemic activity against Murine P388 lymphocytic leukemia and toxicity day survivors expressed as number of animals that survived to day five/ number of test animals under control group B at a dose of 6.25 mg/kg; 6 survived out of 6; format: functional, Mus musculus
[8] = Toxicity day survivors expressed as number of animals that survived to day five/ number of test animals under control group A at a dose of 12.5 mg/kg; 6 survived out of 6; format: functional, Mus musculus
[9] = Percent increase in life span of test animals compared to untreated tumor-bearing control group C animals at a dose of 12.5 mg/kg; format: functional; settings: Mus musculus
[10] = Log cell population relative to cell population at the beginning of treatment compared to control group C at a dose of 100 mg/kg; format: functional, Mus musculus
[11] = Percent increase in life span of test animals compared to untreated tumor-bearing control group C animals at a dose of 25 mg/kg; format: functional; settings: Mus musculus
[12] = Toxicity day survivors expressed as number of animals that survived to day five/ number of test animals under control group C at a dose of 100 mg/kg; 6 survived out of 6; format: functional, Mus musculus
[13] = Percent increase in life span of test animals compared to untreated tumor-bearing control group A animals at a dose of 12.5 mg/kg; format: functional; settings: Mus musculus
P388 [14] = test: Percent increase in life span of test animals compared to untreated tumor-bearing control group B animals at a dose of 50 mg/kg; format: functional; settings: Mus musculus
P388 [15] = test: Log cell population relative to cell population at the beginning of treatment compared to control group A at a dose of 50 mg/kg; format: functional, Mus musculus
P388 [16] = test: Log cell population relative to cell population at the beginning of treatment compared to control group C at a dose of 25 mg/kg; format: functional, Mus musculus

## CC(C)NC(=O)OCc1c(COC(=O)NC(C)C)c(-c2ccc(Cl)c(Cl)c2)n2c1CCC2
[1]
  BWD: -4.6
[2]
  BWD: -1.9
[3]
  BWD: -2.6
[4]
  BWD: -1.1
[5]
  BWD: -0.6
[6]
  TDS: 6
[7]
  TDS: 6
[8]
  TDS: 6
[9]
  ILS at 12.5 mg/kg: 32%
[10]
  KE: >6.68
[11]
  ILS at 25 mg/kg: 55%
[12]
  TDS: 6
[13]
  ILS at 12.5 mg/kg: 56%
P388 [14]
  ILS at 50 mg/kg: 95%
P388 [15]
  KE: 4.35
P388 [16]
  KE: 1.85
